Results of several laboratories.
Each line is one published result; the experiments were not run side by side.
SLC6A2: Sodium-dependent noradrenaline transporter (SLC6A2, Homo sapiens, UniProt P23975)
CECR2: Chromatin remodeling regulator CECR2 (CECR2, Homo sapiens, UniProt Q9BXF3)

Cc1ccc(C(=O)Nc2ccc(CN3CCN(C)CC3)c(C(F)(F)F)c2)cc1C#Cc1cnc2cccnn12  remaining activity (Serine/threonine-protein kinase WNK4 (WNK4, Homo sapiens, UniProt Q96J92); enzyme activity, inhibitor; 23.5 nM): 93%
CC(=O)N[C@H]1CSSC[C@@H](C(=O)N[C@H](Cc2c[nH]c3ccccc23)C(N)=O)NC(=O)[C@H](Cc2ccccc2)NC(=O)[C@H](CCCNC(=N)N)NC1=O  Emax (Melanocortin receptor 4 (MC4R, Homo sapiens, UniProt P32245); cAMP, agonist; HEK293; 3 min): 0%
CNC(=O)c1cc(Oc2ccc(NC(=O)Nc3ccc(Cl)c(C(F)(F)F)c3)cc2)ccn1  inhibition (Serine/threonine-protein kinase Chk2 (CHEK2, Homo sapiens, UniProt O96017, R145W); enzyme activity, inhibitor; 0.3 µM): -8%
Clc1ccc(C(c2ccc(Cl)cc2)c2nnnn2CCCCN2CCN(Cc3ccccc3)CC2)cc1  inhibition (SLC6A2; transporter uptake, inhibitor; HEK293; 1 µM): 79%
Cc1ccc(Nc2nccc(N(C)c3ccc4c(C)n(C)nc4c3)n2)cc1S(N)(=O)=O  inhibition (Serine/threonine-protein kinase Chk2 (CHEK2, Homo sapiens, UniProt O96017); enzyme activity, inhibitor; 10 µM): 44%
Nc1ncnc2occ(-c3ccc(NC(=O)Nc4cc(C(F)(F)F)ccc4F)cc3)c12  remaining signal (Peripheral plasma membrane protein CASK (CASK, Homo sapiens, UniProt O14936); cell-free assay; 20 µM): 56%
CC(C)CCC[C@@H](C)[C@H]1CC[C@H]2[C@@H]3[C@H](O)CC4=CC(=O)CC[C@]4(C)[C@H]3CC[C@]12C  Km (7-alpha-hydroxycholest-4-en-3-one 12-alpha-hydroxylase (Homo sapiens, UniProt Q9UNU6); enzyme activity, substrate): 0.505 µM
Cc1cc(NC(=O)c2cccc3cc(-c4cccc5[nH]nc(N)c45)ccc23)ccc1F  activity vs control (Serine/threonine-protein kinase Chk2 (CHEK2, Homo sapiens, UniProt O96017, I157T); enzyme activity, inhibitor; 0.1 µM): 72%
C[S+]([O-])c1ccc(-c2nc(-c3ccncc3)c(-c3ccc(F)cc3)[nH]2)cc1 (centres unmarked)  ΔTm (CECR2; thermal stability, DSF; 10 µM): 0.89 °C
Clc1ccc(C(c2ccc(Cl)cc2)c2nnnn2CCCCN2CCC(Cc3ccc(Cl)c(Cl)c3)CC2)cc1  inhibition (SLC6A2; transporter uptake, inhibitor; HEK293; 1 µM): 41.1%
CC(C)(C)c1nc(-c2cccc(NS(=O)(=O)c3c(F)cccc3F)c2F)c(-c2ccnc(N)n2)s1  remaining activity (Mitotic checkpoint serine/threonine-protein kinase BUB1 beta (BUB1B, Homo sapiens, UniProt O60566); enzyme activity, inhibitor, radiometric; 1 µM): 101%
CCCOc1ccc(OC)c(F)c1C(=O)c1ccc(C(=O)N[C@@H]2CNC[C@H]2NC(=O)c2ccc3[nH]ncc3c2)cc1  remaining activity (cAMP-dependent protein kinase catalytic subunit PRKX (PRKX, Homo sapiens, UniProt P51817); enzyme activity, inhibitor; 0.1 µM): 16%
Fc1ccc(C(c2ccc(F)cc2)c2nnnn2CCCCN2CCN(Cc3ccccc3)CC2)cc1  inhibition (SLC6A2; transporter uptake, inhibitor; HEK293; 1 µM): 95%
NS(=O)(=O)c1ccc(Nc2nc(-c3ccc(F)cc3)c3ccccc3n2)cc1  remaining binding (CECR2; binding, competition with immobilised ligand; 1 µM): 79%
